From ChEMBL document CHEMBL3352496, “Design, synthesis and evaluation of novel triazole core based P-glycoprotein-mediated multidrug resistance reversal agents” (Bioorg Med Chem, 2014)
Structures can show the parent of a compound that is named as a salt.

Columns and labels:
[1] = Resistance factor, ratio of adriamycin IC50 for human K562/A02 cells over-expressing Pgp to adriamycin IC50 for human K562/A02 cells over-expressing Pgp in presence of 5 uM compound; type: functional
Summary of the method: (§1)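 MTT on K562/A02 cells exposed to a series of adriamycin concentrations, with or without modulator at 5 µM; 0.1% DMSO as solvent control. Reversal fold = adriamycin IC50 without modulator / IC50 with modulator.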

[2] = Cytotoxicity against human K562/A02 cells at 5 uM after 48 hrs by MTT assay; type: cell-based; conditions: k562/a02, 48 h
Summary of the method: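 Adriamycin-selected K562/A02 cells given test compound alone at 5 µM for 48 h; cytotoxicity scored by MTT as intrinsic growth inhibition.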

[3] = Reversal of P-gp-mediated multidrug resistance in human K562/A02 cells assessed as reduction of adriamycin IC50 at 5 uM after 48 hrs by MTT assay; type: cell-based; conditions: K562/A02, 48 h; summary of the method: as §1
[4] = Cytotoxicity against human K562/A02 cells after 48 hrs by MTT assay; type: functional, cell-based; conditions: K562/A02, 48 h
[5] = Resistance factor, ratio of adriamycin IC50 for human K562/A02 cells over-expressing Pgp to adriamycin IC50 for human K562/A02 cells over-expressing Pgp in presence of 5 uM compound incubated for 24 hrs prior to adriamycin treatment; type: functional
Summary of the method: (§2)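 K562/A02 cells incubated 24 h with 5 µM modulator, verapamil or vehicle, then washed with growth medium. […] Reversal fold = IC50 without modulator / IC50 with modulator. Two to three experiments, mean ± SEM.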

[6] = Resistance factor, ratio of adriamycin IC50 for human K562/A02 cells over-expressing Pgp to adriamycin IC50 for human K562/A02 cells over-expressing Pgp in presence of 2.5 uM compound; type: functional
Summary of the method: (§3)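 K562/A02 (P-gp-overexpressing) cells given graded adriamycin plus modulator at 2.5, 1.25, 0.625, 0.31, 0.156, 0.078 or 0.04 µM; verapamil 2.5 µM as positive control; adriamycin IC50 by MTT. Reversal fold = IC50 without modulator / IC50 with modulator. Two to three experiments, mean ± SEM.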

[7] = Resistance factor, ratio of adriamycin IC50 for human K562/A02 cells over-expressing Pgp to adriamycin IC50 for human K562/A02 cells over-expressing Pgp in presence of 5 uM compound incubated for 24 hrs followed by adriamycin treatment post compound washout; type: functional; summary of the method: as §2
[8] = Reversal of P-gp-mediated multidrug resistance in human K562/A02 cells assessed as reduction of adriamycin IC50 at 5 uM incubated for 24 hrs prior to adriamycin treatment measured after 48 hrs by MTT assay; type: cell-based; summary of the method: as §2
[9] = Reversal of P-gp-mediated multidrug resistance in human K562/A02 cells assessed as reduction of adriamycin IC50 at 2.5 uM after 48 hrs by MTT assay; type: cell-based; conditions: K562/A02, 48 h; summary of the method: as §3
[10] = Reversal of P-gp-mediated multidrug resistance in human K562/A02 cells assessed as reduction of adriamycin IC50 at 5 uM incubated for 24 hrs followed by adriamycin treatment post compound washout measured after 48 hrs by MTT assay; type: cell-based; summary of the method: as §2
[11] = Reversal of P-gp-mediated multidrug resistance in human K562/A02 cells assessed as reduction of adriamycin IC50 at 5 uM incubated for 24 hrs followed by adriamycin treatment 12 hrs post compound washout measured after 48 hrs by MTT assay; type: cell-based; summary of the method: as §2
[12] = Reversal of P-gp-mediated multidrug resistance in human K562/A02 cells assessed as reduction of adriamycin IC50 at 5 uM incubated for 24 hrs followed by adriamycin treatment 6 hrs post compound washout measured after 48 hrs by MTT assay; type: cell-based; summary of the method: as §2

SMILES	Ratio IC50 [1]	Activity [2]	IC50 [3]	further results
COc1cc2c(cc1OC)CN(CCn1cc(COc3ccccc3NC(=O)c3ccc4ccccc4n3)nn1)CC2	10.4	< 10%	5.21 µM	
COc1cccc2c1C(=O)c1c(O)c3c(c(O)c1C2=O)C[C@@](O)(C(=O)CO)C[C@@H]3O[C@H]1C[C@H](N)[C@H](O)[C@H](C)O1 [DOXORUBICIN HYDROCHLORIDE]				IC50 [4]: 54.2 µM
COc1cc2c(cc1OC)CN(CCn1cc(COc3ccccc3NC(=O)c3ccc(C)cc3)nn1)CC2	7.5	< 10%	7.25 µM	
COc1ccc(C(=O)Nc2ccccc2OCc2cn(CCN3CCc4cc(OC)c(OC)cc4C3)nn2)cc1	8.7	< 10%	6.25 µM	
COc1cc2c(cc1OC)CN(CCn1cc(COc3ccccc3NC(=O)c3ccc(C#N)cc3)nn1)CC2	3.6	< 10%	14.4 µM	
COc1cc2c(cc1OC)CN(CCn1cc(COc3ccccc3NC(=O)c3cccc([N+](=O)[O-])c3)nn1)CC2	3.6	< 10%	15.1 µM	
COc1ccc(CCN(C)CCCC(C#N)(c2ccc(OC)c(OC)c2)C(C)C)cc1OC (stereo not drawn) [VERAPAMIL]	8.7		6.8 µM	Ratio IC50 [5]: 8.4; Ratio IC50 [6]: 3.4; Ratio IC50 [7]: 1.9; IC50 [8]: 9.6 µM; IC50 [9]: 15.9 µM; IC50 [10]: 40.8 µM; IC50 [11]: > 80 µM; IC50 [12]: > 80 µM
COc1cccc(C(=O)Nc2ccccc2OCc2cn(CCN3CCc4cc(OC)c(OC)cc4C3)nn2)c1	5.6	< 10%	9.71 µM	
COc1ccc(C(=O)Nc2ccccc2OCc2cn(CCN3CCc4cc(OC)c(OC)cc4C3)nn2)cc1OC	8.4	< 10%	6.45 µM	
COc1cc2c(cc1OC)CN(CCn1cc(COc3ccccc3NC(=O)c3ccccc3[N+](=O)[O-])nn1)CC2	3.5	< 10%	15.6 µM	
COc1cc2c(cc1OC)CN(CCn1cc(COc3ccccc3NC(=O)c3ccc(N(C)C)cc3)nn1)CC2	5.8	< 10%	9.32 µM	
